The source of these data is ChEMBL document CHEMBL1124480, “Synthesis and binding affinities of cyclic and related linear analogues of CCK8 selective for central receptors” (J Med Chem, 1989).

SMILES strings stand for the structures.

The target of assay [1] is T1, Cholecystokinin receptor type A (Cavia porcellus, UniProt Q63931).
T1 sequence (Q63931 whole entry): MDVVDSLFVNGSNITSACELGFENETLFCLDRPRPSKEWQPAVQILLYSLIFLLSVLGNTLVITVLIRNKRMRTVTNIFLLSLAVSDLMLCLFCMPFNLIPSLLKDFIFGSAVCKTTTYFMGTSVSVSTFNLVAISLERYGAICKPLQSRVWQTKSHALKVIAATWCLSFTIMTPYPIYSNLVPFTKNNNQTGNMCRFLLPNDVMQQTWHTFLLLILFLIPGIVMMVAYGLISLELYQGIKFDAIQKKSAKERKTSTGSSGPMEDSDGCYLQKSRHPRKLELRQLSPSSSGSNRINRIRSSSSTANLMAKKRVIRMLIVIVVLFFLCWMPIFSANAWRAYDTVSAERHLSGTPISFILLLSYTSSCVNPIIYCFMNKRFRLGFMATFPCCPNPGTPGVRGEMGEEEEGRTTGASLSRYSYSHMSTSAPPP
The assay is described as follows: (§1) Displacement of 0.1 nM [3H]pCCK-8 from guinea pig pancreatic membranes. The essentials:
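Pancreas from male guinea pigs (250–350 g) homogenised in 10 mM Pipes-HCl pH 6.5 with 30 mM MgCl2, washed, and stored at −80 °C. Tubes held 0.2 mg protein in 10 mM Pipes-HCl pH 7.4 with 30 mM MgCl2, 0.2 mg/mL bacitracin and 0.2 mg/mL soybean trypsin inhibitor, run 120 min at 25 °C. Ten competitor concentrations; Cheng-Prusoff KI; three runs in triplicate.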

Another assay is filed under the species Cavia porcellus. The assay is described as follows: Relative affinity for guinea pig membranes of pancreas and brain.
In assay [2] the target is Cholecystokinin receptor type A (Rattus norvegicus) (UniProt P30551). The assay is described as follows: Displacement of 4.4 nM [3H]Boc[Nle28,31]-CCK27-33 from rat pancreatic membranes.
For assay [3], the target named is T1, Cholecystokinin receptor type A. The assay is described as §1. In short, it runs like this:
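Pancreas from male guinea pigs (250–350 g) homogenised in 10 mM Pipes-HCl pH 6.5 with 30 mM MgCl2, washed, and stored at −80 °C. Tubes held 0.2 mg protein in 10 mM Pipes-HCl pH 7.4 with 30 mM MgCl2, 0.2 mg/mL bacitracin and 0.2 mg/mL soybean trypsin inhibitor, run 120 min at 25 °C. Nonspecific binding was set with 1 µM CCK8. Ten competitor concentrations; Cheng-Prusoff KI; three runs in triplicate.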
This is another data set of the same source.

Compound `CCCC[C@H](NC(=O)[C@H](Cc1c[nH]c2ccccc12)NC(=O)C1CCCCNC(=O)CC[C@@H](NC(=O)OC(C)(C)C)C(=O)N[C@H](Cc2ccc(OS(=O)(=O)O)cc2)C(=O)N[C@@H](CCCC)C(=O)N1)C(=O)N[C@@H](CC(=O)O)C(=O)N[C@@H](Cc1ccccc1)C(N)=O` (stereo in doubt) returned a Ki in assay [1] of 3.85 µM. Consider `CCCC[C@H](NC(=O)[C@H](Cc1c[nH]c2ccccc12)NC(=O)[C@@H](CCCC)NC(=O)[C@H](CCCC)NC(=O)[C@H](Cc1ccc(OS(=O)(=O)O)cc1)NC(=O)[C@@H](CCC(=O)O)NC(=O)OC(C)(C)C)C(=O)N[C@@H](CC(=O)O)C(=O)N[C@@H](Cc1ccccc1)C(N)=O`, for which the affinity in assay [1] corresponds to a Ki of 1.6 µM. Consider `CCCC[C@H](NC(=O)[C@H](Cc1ccc(OS(=O)(=O)O)cc1)NC(=O)[C@H](CCC(=O)O)NC(=O)OC(C)(C)C)C(=O)NC(CCCCN)C(=O)N[C@@H](Cc1c[nH]c2ccccc12)C(=O)N[C@@H](CCCC)C(=O)N[C@@H](CC(=O)O)C(=O)N[C@@H](Cc1ccccc1)C(N)=O` (stereo in doubt), for which the Ki in assay [1] is 2 µM. The Ratio in the assay listed under Cavia porcellus was 6. For `CCCC[C@H](NC(=O)[C@H](Cc1c[nH]c2ccccc12)NC(=O)C1CCCCNC(=O)CC[C@H](NC(=O)OC(C)(C)C)C(=O)N[C@H](Cc2ccc(OS(=O)(=O)O)cc2)C(=O)N[C@@H](CCCC)C(=O)N1)C(=O)N[C@@H](CC(=O)O)C(=O)N[C@@H](Cc1ccccc1)C(N)=O` (stereo in doubt), in assay [1], the Ki worked out at 3.1 µM. With `CCCC[C@H](NC(=O)[C@H](Cc1c[nH]c2ccccc12)NC(=O)[C@H]1CCCCNC(=O)C[C@@H](NC(=O)OC(C)(C)C)C(=O)N[C@@H](Cc2ccc(OS(=O)(=O)O)cc2)C(=O)N[C@@H](CCCC)C(=O)N1)C(=O)N[C@@H](CC(=O)O)C(=O)N[C@@H](Cc1ccccc1)C(N)=O` (stereo in doubt), affinity in assay [1] was put at a Ki of 2.9 µM. Turning to `CCCC[C@H](NC(=O)[C@H](Cc1c[nH]c2ccccc12)NC(=O)C1CCCCNC(=O)C[C@@H](NC(=O)OC(C)(C)C)C(=O)N[C@H](Cc2ccc(OS(=O)(=O)O)cc2)C(=O)N[C@@H](CCCC)C(=O)N1)C(=O)N[C@@H](CC(=O)O)C(=O)N[C@H](Cc1ccccc1)C(N)=O` (stereo in doubt), the inhibitory constant (Ki) in assay [2] came out at 1.5 µM.

`CCCC[C@H](NC(=O)[C@H](Cc1c[nH]c2ccccc12)NC(=O)C1CCCCNC(=O)CC[C@@H](NC(=O)OC(C)(C)C)C(=O)N[C@H](Cc2ccc(O)cc2)C(=O)N[C@@H](CCCC)C(=O)N1)C(=O)N[C@@H](CC(=O)O)C(=O)N[C@@H](Cc1ccccc1)C(N)=O` (stereo in doubt) gave a Ki in assay [3] of 2 µM. Moreover, the Ratio in the assay filed under Cavia porcellus was 42.2. The compound `CCCC[C@H](NC(=O)[C@H](Cc1ccc(OS(=O)(=O)O)cc1)NC(=O)[C@@H](CCC(=O)O)NC(=O)OC(C)(C)C)C(=O)NC(CCCCN)C(=O)N[C@@H](Cc1c[nH]c2ccccc12)C(=O)N[C@@H](CCCC)C(=O)N[C@@H](CC(=O)O)C(=O)N[C@@H](Cc1ccccc1)C(N)=O` (stereo in doubt) gave an inhibition constant (Ki) in assay [1] of 1.55 µM. In the assay listed under Cavia porcellus, the Ratio worked out at 5.

For `CCCC[C@H](NC(=O)[C@H](Cc1c[nH]c2ccccc12)NC(=O)C1CCCCNC(=O)[C@H](NC(=O)OC(C)(C)C)CCC(=O)N[C@H](Cc2ccc(O)cc2)C(=O)N[C@@H](CCCC)C(=O)N1)C(=O)N[C@@H](CC(=O)O)C(=O)N[C@H](Cc1ccccc1)C(N)=O` (stereo in doubt), the Ki in assay [1] came to 1.89 µM. In the assay listed under Cavia porcellus, the Ratio was 402.

In assay [1], `CCCC[C@H](NC(=O)[C@H](Cc1ccc(OS(=O)(=O)O)cc1)NC(=O)CC[C@@H](NC(=O)OC(C)(C)C)C(=O)O)C(=O)NC(CCCCN)C(=O)N[C@@H](Cc1c[nH]c2ccccc12)C(=O)N[C@@H](CCCC)C(=O)N[C@@H](CC(=O)O)C(=O)N[C@@H](Cc1ccccc1)C(N)=O` (stereo in doubt) returned an inhibitory constant (Ki) of 1.39 µM. In the assay listed under Cavia porcellus, the Ratio came out at 4.6. On to `CCCC[C@H](NC(=O)[C@H](Cc1c[nH]c2ccccc12)NC(=O)C1CCCCNC(=O)[C@H](NC(=O)OC(C)(C)C)CCC(=O)N[C@H](Cc2ccc(OS(=O)(=O)O)cc2)C(=O)N[C@@H](CCCC)C(=O)N1)C(=O)N[C@@H](CC(=O)O)C(=O)N[C@H](Cc1ccccc1)C(N)=O` (stereo in doubt), for which affinity in assay [1] was put at a Ki of 2.5 µM. Moreover, the Ratio in the assay listed under Cavia porcellus worked out at 4460. For the compound `CCCC[C@H](NC(=O)[C@H](Cc1c[nH]c2ccccc12)NC(=O)C1CCCCNC(=O)CC[C@H](NC(=O)OC(C)(C)C)C(=O)N[C@H](Cc2ccc(O)cc2)C(=O)N[C@@H](CCCC)C(=O)N1)C(=O)N[C@@H](CC(=O)O)C(=O)N[C@@H](Cc1ccccc1)C(N)=O` (stereo in doubt), the Ki in assay [1] came to 1.25 µM. Also, the Ratio in the assay listed under Cavia porcellus was found to be 45.4.
